Blank lines part the entries; values can stand above or below the compound they belong to.
Assays:
[1] = molecular target: Angiotensin-converting enzyme (Rattus norvegicus) (UniProt P47820); assay: The time to 50% recovery of the angiotensin I response was measured after po administration at 0.15 mg/kg; 10-20
[2] = molecular target: T1, Angiotensin-converting enzyme (Oryctolagus cuniculus, UniProt P12822); assay: In vitro inhibition of Angiotensin I converting enzyme activity in rabbit lung; assay type: tissue-based; conditions: read-out: I50
T1 sequence (P12822 whole entry): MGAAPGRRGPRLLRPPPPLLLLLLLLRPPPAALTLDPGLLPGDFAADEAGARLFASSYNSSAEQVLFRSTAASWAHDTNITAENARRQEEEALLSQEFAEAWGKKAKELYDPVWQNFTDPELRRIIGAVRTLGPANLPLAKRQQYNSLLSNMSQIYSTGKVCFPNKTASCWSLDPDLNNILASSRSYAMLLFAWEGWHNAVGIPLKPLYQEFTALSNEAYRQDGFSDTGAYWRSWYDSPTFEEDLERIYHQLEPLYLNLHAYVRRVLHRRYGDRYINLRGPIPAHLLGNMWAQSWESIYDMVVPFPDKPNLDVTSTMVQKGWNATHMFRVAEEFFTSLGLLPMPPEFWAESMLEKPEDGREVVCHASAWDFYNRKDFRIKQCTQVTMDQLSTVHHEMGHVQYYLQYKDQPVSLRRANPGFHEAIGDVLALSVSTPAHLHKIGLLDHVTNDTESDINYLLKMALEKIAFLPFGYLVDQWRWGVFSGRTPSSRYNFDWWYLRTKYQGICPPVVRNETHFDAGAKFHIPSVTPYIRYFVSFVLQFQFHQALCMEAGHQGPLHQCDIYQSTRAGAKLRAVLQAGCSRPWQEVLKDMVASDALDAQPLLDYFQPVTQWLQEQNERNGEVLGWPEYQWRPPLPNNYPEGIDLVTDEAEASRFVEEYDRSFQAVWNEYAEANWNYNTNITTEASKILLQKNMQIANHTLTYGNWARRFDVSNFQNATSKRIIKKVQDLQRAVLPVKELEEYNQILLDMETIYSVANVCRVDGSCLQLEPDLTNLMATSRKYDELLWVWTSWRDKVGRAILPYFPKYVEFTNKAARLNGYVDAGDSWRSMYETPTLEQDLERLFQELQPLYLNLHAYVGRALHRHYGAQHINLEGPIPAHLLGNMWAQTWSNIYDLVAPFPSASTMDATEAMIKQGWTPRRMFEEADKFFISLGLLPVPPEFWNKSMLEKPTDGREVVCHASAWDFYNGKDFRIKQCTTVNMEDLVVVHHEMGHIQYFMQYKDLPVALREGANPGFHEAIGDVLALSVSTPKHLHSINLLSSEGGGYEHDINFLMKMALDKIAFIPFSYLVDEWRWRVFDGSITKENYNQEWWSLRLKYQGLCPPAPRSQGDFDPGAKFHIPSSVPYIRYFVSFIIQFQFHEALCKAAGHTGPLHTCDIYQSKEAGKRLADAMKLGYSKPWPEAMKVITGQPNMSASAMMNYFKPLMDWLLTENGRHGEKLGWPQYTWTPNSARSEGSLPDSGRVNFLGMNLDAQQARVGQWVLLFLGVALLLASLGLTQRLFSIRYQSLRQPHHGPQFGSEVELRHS

[3] = molecular target: T1, Angiotensin-converting enzyme; assay: In vitro inhibition of Angiotensin I converting enzyme activity at pH 8.5 in rabbit lung; assay type: tissue-based; conditions: read-out: I50
[4] = tested on: Rattus norvegicus; assay: Maximum percent change in mean arterial pressure by the compound over control after ip administration at 100 mg/kg dosage; 9-14; conditions: route intraperitoneal
[5] = molecular target: Angiotensin-converting enzyme (Rattus norvegicus) (UniProt P47820); assay: Percentage inactivation of the angiotensin I induced vasopressor response in normotensive conscious rats after po administration at dose 0.15 mg/kg
[6] = tested on: Rattus norvegicus; assay: Time taken by the compound to change arterial pressure outside the control area at a dose of 100 mg/kg, po; assay type: functional, Artery
In short: (§1)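 Spontaneously hypertensive rats kept on a sodium-deficient diet, single oral dose, arterial pressure and heart rate monitored. Duration is the time pressure lies outside a control area, defined as the means (±2 standard deviations) of arterial pressure and heart rate readings from 45 control rats. Range given across animals.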

[7] = molecular target: Angiotensin-converting enzyme (Rattus norvegicus) (UniProt P47820); assay: The time to 50% recovery of the angiotensin I response was measured after po administration at 0.15 mg/kg; 10-40
[8] = molecular target: Angiotensin-converting enzyme (Rattus norvegicus) (UniProt P47820); assay: Percentage inactivation of the angiotensin I induced vasopressor response in normotensive conscious rats after po administration at dose 0.15 mg/kg; 55-76
[9] = tested on: Rattus norvegicus; assay: Maximum percent change in mean arterial pressure by the compound over control after po administration at 100 mg/kg dosage; assay type: functional, Artery
In short: (§2)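 Spontaneously hypertensive rats kept on a sodium-deficient diet received the agent orally. Value = maximum % change in mean arterial pressure over control. Duration = time outside a control area, defined as the means ±2 SD of arterial pressure and heart rate readings from 45 control rats.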

[10] = molecular target: T1, Angiotensin-converting enzyme; assay: Compound was tested in vitro for inhibition of activity of rabbit lung Angiotensin I converting enzyme at pH 8.5; 0.14-10; conditions: read-out: I50
[11] = tested on: Rattus norvegicus; assay: Maximum percent change in mean arterial pressure by the compound over control after po administration at 100 mg/kg dosage; -(-32-40); assay type: functional, Artery
In short: as §2

[12] = molecular target: Angiotensin-converting enzyme (Rattus norvegicus) (UniProt P47820); assay: The time to 50% recovery of the angiotensin I response was measured after po administration at 0.8 mg/kg; 35-50
[13] = molecular target: Angiotensin-converting enzyme (Rattus norvegicus) (UniProt P47820); assay: Percentage inactivation of the angiotensin I induced vasopressor response in normotensive conscious rats after po administration at dose 0.80 mg/kg; 50-55
[14] = molecular target: Angiotensin-converting enzyme (Rattus norvegicus) (UniProt P47820); assay: The time to 50% recovery of the angiotensin I response was measured after po administration at 0.3 mg/kg; 10-30
[15] = tested on: Rattus norvegicus; assay: Maximum percent change in mean arterial pressure by the compound over control after po administration at 100 mg/kg dosage; -(-27-45); assay type: functional, Artery
In short: as §2

[16] = molecular target: Angiotensin-converting enzyme (Rattus norvegicus) (UniProt P47820); assay: Percentage inactivation of the angiotensin I induced vasopressor response in normotensive conscious rats after po administration at dose 0.3 mg/kg; 45-50
[17] = tested on: Rattus norvegicus; assay: Time taken by the compound to change arterial pressure outside the control area at a dose of 100 mg/kg, po; 15->24; assay type: functional, Artery
In short: as §1

[18] = molecular target: Angiotensin-converting enzyme (Rattus norvegicus) (UniProt P47820); assay: The time to 50% recovery of the angiotensin I response was measured after po administration at 0.6 mg/kg; 40-50
[19] = tested on: Rattus norvegicus; assay: Maximum percent change in mean arterial pressure by the compound over control after po administration at 100 mg/kg dosage; -(17-29); assay type: functional, Artery
In short: as §2

[20] = molecular target: Angiotensin-converting enzyme (Rattus norvegicus) (UniProt P47820); assay: Percentage inactivation of the angiotensin I induced vasopressor response in normotensive conscious rats after po administration at dose 0.60 mg/kg; 50-55
[21] = tested on: Rattus norvegicus; assay: Time taken by the compound to change arterial pressure outside the control area at a dose of 100 mg/kg, po; 5.5-15; assay type: functional, Artery
In short: as §1

[22] = tested on: Rattus norvegicus; assay: Time taken by the compound to change arterial pressure outside the control area at a dose of 50 mg/kg, po; 3-19.5; assay type: functional, Artery
In short: as §1

[23] = molecular target: Angiotensin-converting enzyme (Rattus norvegicus) (UniProt P47820); assay: The time to 50% recovery of the angiotensin I response was measured after po administration at 1.5 mg/kg; 70-90
[24] = tested on: Rattus norvegicus; assay: Maximum percent change in mean arterial pressure by the compound over control after po administration at 50 mg/kg dosage; -(31-34); assay type: functional, Artery
In short: as §2

[25] = molecular target: Angiotensin-converting enzyme (Rattus norvegicus) (UniProt P47820); assay: Percentage inactivation of the angiotensin I induced vasopressor response in normotensive conscious rats after po administration at dose 1.5 mg/kg; 71-81
[26] = molecular target: Angiotensin-converting enzyme (Rattus norvegicus) (UniProt P47820); assay: Percentage inactivation of the angiotensin I induced vasopressor response in normotensive conscious rats after po administration at dose 0.15 mg/kg; 65-69
[27] = tested on: Rattus norvegicus; assay: The time to 50% recovery of the angiotensin I response was measured after po administration at 0.15 mg/kg; 10-50
[28] = tested on: Rattus norvegicus; assay: Time taken by the compound to change arterial pressure outside the control area at a dose of 100 mg/kg, po; 2-12.5; assay type: functional, Artery
In short: as §1

[29] = tested on: Rattus norvegicus; assay: Maximum percent change in mean arterial pressure by the compound over control after po administration at 100 mg/kg dosage; -(15-27); assay type: functional, Artery
In short: as §2

Sequence of Angiotensin-converting enzyme (Rattus norvegicus) (P47820 whole entry, looked up): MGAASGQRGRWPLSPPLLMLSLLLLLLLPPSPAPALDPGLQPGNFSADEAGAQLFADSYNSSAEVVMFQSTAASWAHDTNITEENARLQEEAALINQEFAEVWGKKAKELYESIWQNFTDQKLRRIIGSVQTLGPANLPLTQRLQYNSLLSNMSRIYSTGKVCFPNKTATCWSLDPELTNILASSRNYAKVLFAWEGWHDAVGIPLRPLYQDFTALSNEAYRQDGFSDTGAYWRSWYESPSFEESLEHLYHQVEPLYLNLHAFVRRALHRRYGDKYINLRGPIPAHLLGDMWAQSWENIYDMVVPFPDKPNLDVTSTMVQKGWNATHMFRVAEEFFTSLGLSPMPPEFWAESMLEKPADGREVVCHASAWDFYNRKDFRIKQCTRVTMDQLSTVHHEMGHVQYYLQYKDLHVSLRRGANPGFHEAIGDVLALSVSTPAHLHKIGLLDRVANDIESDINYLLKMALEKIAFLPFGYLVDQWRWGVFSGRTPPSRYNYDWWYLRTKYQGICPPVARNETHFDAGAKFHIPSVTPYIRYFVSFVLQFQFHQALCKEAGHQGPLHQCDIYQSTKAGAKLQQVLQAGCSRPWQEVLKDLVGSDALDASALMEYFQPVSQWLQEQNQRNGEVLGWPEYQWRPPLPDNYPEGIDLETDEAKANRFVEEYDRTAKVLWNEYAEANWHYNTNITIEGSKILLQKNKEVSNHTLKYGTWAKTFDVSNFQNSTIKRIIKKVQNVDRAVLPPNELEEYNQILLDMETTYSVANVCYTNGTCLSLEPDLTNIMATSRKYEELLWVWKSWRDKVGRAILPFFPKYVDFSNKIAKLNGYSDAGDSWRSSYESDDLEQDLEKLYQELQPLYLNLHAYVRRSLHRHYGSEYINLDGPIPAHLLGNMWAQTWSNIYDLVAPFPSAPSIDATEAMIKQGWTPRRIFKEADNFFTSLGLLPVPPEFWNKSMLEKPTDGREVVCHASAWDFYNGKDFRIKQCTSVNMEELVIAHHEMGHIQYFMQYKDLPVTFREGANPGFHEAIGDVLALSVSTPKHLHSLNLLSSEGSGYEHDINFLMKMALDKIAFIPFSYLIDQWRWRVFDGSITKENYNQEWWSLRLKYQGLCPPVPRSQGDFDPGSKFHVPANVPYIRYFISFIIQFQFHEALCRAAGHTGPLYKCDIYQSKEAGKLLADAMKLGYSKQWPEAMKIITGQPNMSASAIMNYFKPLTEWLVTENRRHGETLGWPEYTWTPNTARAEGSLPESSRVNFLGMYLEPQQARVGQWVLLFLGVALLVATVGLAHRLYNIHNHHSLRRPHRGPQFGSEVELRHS

- Duration [1]: 10 min
- IC50 [2]: 4500 nM
- IC50 [3]: 4800 nM
- inhibition [5]: 5%
Compound: O=C1CN(C2CCCC2)C(=O)c2ccccc2S1
- MAP [4]: 9%

- IC50 [2]: 21 nM
- IC50 [3]: 5 nM
- Duration [7]: 10 min
- inhibition [8]: 55%
Compound: Cc1ccc(N2CC(=O)SCC(C)C2=O)cc1 (configuration not stated)
- Duration [6]: > 1440 min
- MAP [9]: -37%

- IC50 [2]: 380 nM
- IC50 [10]: 140 nM
Compound: CC1SC(=O)C2CSCN2C1=O (configuration not stated)

- IC50 [2]: 400 nM
- IC50 [3]: 380 nM
- Duration [12]: 35 min
- inhibition [13]: 50%
Compound: COc1cccc2c1SC(=O)CN(C1CCCC1)C2=O
- MAP [11]: -32%
- Duration [6]: >1440 min

- Duration [14]: 10 min
- IC50 [2]: 12 nM
- inhibition [16]: 45%
Compound: C[C@@H]1CSC(=O)[C@@H]2Cc3ccccc3CN2C1=O
- MAP [15]: -27%
- Duration [17]: 900 min

- IC50 [2]: 210 nM
- Duration [18]: 40 min
- IC50 [3]: 280 nM
- inhibition [20]: 50%
Compound: O=C1CN(C2CCCC2)C(=O)c2cccc(Cl)c2S1
- MAP [19]: -17%
- Duration [21]: 5.5 h

- IC50 [2]: 85 nM
- Duration [23]: 70 min
- IC50 [3]: 26 nM
- inhibition [25]: 71%
Compound: Cc1ccc(N2CC(=O)SC(C)C2=O)cc1 (configuration not stated)
- Duration [22]: 3 h
- MAP [24]: -31%

- inhibition [26]: 65%
- IC50 [2]: 13 nM
- Duration [27]: 10 min
- IC50 [3]: 18 nM
Compound: CC1CSC(=O)CN(C2CCCC2)C1=O (configuration not stated)
- Duration [28]: 2 h
- MAP [29]: -15%
